Compound activity (PubChem)
Sampled rows, rich in hits. Any-hit rate of the full collection: about 2.6%.
MEKK2mut PB1 HTS – MEK5 binding signal on mutant MEKK2 PB1, primary screen, biochemical, multiplex bead flow cytometry, Alexa488-MEK5 | hit rate 0.35% among 290,000 | percent response, % at 10 µM | AID 1530, 2009 | Alexa488-MEK5 binding to MEKK2 mutant; in the data active = percent response above about 24%, passing the limit was not always enough
MEKK2wt PB1 HTS – modulators of MEK5 binding to wildtype MEKK2, primary screen, biochemical, multiplex bead flow cytometry, Alexa488-MEK5 | AID 1531, 2009 | Alexa488-MEK5 binding to MEKK2 WT; actives lie on both sides | Mitogen-activated protein kinase kinase kinase 2 (Homo sapiens), Q9Y2U5 | binding response (% of control), % at 10 µM | hit rate 1.1% among 290,000; in the data active = binding response below about 67% or above about 130%
Hep lipid drop – inhibitors of hepatocyte lipid droplet formation, primary screen, imaging, high-throughput imaging, BODIPY stain | AML12 mouse hepatocytes, oleate lipid droplets | inhibition, % at 6.5 µM | hit rate 0.4% among 240,000 | AID 1656, 2009;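 active = lipid droplet intensity inhibited by at least 50%, with more than 500 cells counted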
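Assay system: AML12 hepatocytes (mouse); Probe or stimulus: oleic acid at 100 µM to induce lipid droplet formation; Dosing: compound at 6.5 µM only; Schedule: compound with oleate, overnight; Detection: fluorescence imaging, 20x objective, two fields per well; Measure: % inhibition of lipid droplet signal.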
MEKK3 PB1 HTS – modulators of MEKK3-MEK5 PB1 binding, primary screen, biochemical, wildtype MEKK3, multiplex bead flow cytometry, Alexa488-MEK5; Mitogen-activated protein kinase kinase kinase 3 (Homo sapiens), Q99759; bead-based flow cytometry, Alexa488-MEK5 binding to MEKK3; actives lie on both sides; 0 = blocked by unlabeled MEK5, 100 = vehicle; binding response (% of control), % at 10 µM; hit rate 1.4% among 290,000;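 active = binding response more than 3 SD above or below the average of its plate-row segment, actives on both sides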;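 also: Alexa488 bead fluorescence after subtracting the streptavidin-only scavenger bead signal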
Target sequence (Q99759 whole entry, looked up): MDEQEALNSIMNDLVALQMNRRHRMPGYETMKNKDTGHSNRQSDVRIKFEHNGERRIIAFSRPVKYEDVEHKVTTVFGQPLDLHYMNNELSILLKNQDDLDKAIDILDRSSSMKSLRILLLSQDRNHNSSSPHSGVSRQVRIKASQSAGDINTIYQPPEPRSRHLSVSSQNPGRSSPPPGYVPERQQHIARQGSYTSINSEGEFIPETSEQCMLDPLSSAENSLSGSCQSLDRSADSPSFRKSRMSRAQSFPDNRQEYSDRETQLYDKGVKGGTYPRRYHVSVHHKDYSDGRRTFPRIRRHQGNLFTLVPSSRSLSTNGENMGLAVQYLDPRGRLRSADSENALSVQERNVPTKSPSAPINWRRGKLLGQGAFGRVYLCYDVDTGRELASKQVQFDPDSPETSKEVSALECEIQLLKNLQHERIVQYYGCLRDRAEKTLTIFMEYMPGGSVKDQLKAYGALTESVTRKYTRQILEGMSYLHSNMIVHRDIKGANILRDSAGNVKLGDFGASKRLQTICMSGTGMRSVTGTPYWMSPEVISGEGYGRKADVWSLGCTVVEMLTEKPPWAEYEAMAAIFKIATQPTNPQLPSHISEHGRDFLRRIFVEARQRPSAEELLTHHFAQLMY
MEKK2wt confirm – modulators of MEK5 binding to wildtype MEKK2, confirmation, biochemical, single concentration, multiplex bead flow cytometry. shares compounds with MEKK3 PB1 HTS. Alexa488-MEK5 binding to MEKK2 WT; actives lie on both sides. binding response (% of control), % at 10 µM. hit rate 2.4% among 5,900. AID 1892, 2009; in the data active = binding response below about 16% or above about 210%; inactive = in between
MEKK2mut confirm – mutant MEKK2 PB1-MEK5 binding signal retest – biochemical, single concentration, multiplex bead flow cytometry, confirmation | shares compounds with MEKK3 PB1 HTS | Alexa488-MEK5 binding to MEKK2 mutant | percent response, % at 10 µM | hit rate 2% among 5,900 | AID 1893, 2009; in the data active = percent response mostly above about 71%, no sharp cut-off; inactive = mostly below about 38%;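 also: higher means compound restores mutant binding toward wildtype level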
MEKK3 confirm – MEKK3 wild-type PB1 binding to MEK5, inhibitors, confirmation, biochemical, bead multiplex flow cytometry, single concentration, wildtype | shares compounds with MEKK3 PB1 HTS | Alexa488-MEK5 binding to MEKK3; active compounds read low | binding response (% of control), % at 10 µM | hit rate 1.8% among 5,900;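 active = binding response below 72% of control, or above a set upper limit, though filed actives all read lower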;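 also: 100% = DMSO only wells and 0% = binding blocked by excess unlabeled MEK5; lower values mean stronger disruption of MEK5 binding to MEKK3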
The depositor's hits bear a star; . = no result shown; ! = not confirmed by another sample; [ ] = remark or other dose.

SMILES	MEKK2mut PB1 HTS	MEKK2wt PB1 HTS	Hep lipid drop	MEKK3 PB1 HTS	MEKK2wt confirm	MEKK2mut confirm	MEKK3 confirm
O=C(O)c1ccc(-c2ncc[nH]2)cc1	-21.0	65.0	-3.0	60.0	.	.	.
CC1CCCCN1C(=O)C(=O)c1cn(CC(=O)N2CCCC2)c2ccccc12 (configuration not stated)	-15.0	-3.0*[inhibitor]	13.3	1.0*[inhibitor]	103.0	2.0	103.0
Cc1cc(Br)ccc1NC(=O)CCSc1ccccc1	4.0	97.0	.	100.0	.	.	.
CCCCN(Cc1ccco1)S(=O)(=O)c1csc(C(N)=O)c1	-3.0	105.0	-18.1	101.0	.	.	.
CC(=O)Nc1ccc(S(=O)(=O)NCc2ccc3[nH]c(C)cc3c2)cc1	-9.0	72.0*[inhibitor]	-13.6	80.0*[inhibitor]	83.0	2.0	94.0
CCCCCCN(C(=O)CCl)c1ccccc1	-44.0	48.0	-9.0	41.0*[inhibitor]	94.0	-3.0	99.0
Cc1cc2cc(CNC(=O)c3cccc([N+](=O)[O-])c3)ccc2n1C	5.0	87.0	-3.5	72.0*[inhibitor]	109.0	9.0	101.0
CCN1/C(=C\C(=S)Nc2ccccc2)Sc2ccccc21	-6.0	82.0	-2.0	89.0	.	.	.
COc1ccc(-c2cnnc(N/N=C/c3ccc(O)cc3)n2)cc1	0.0	117.0	-4.7	128.0*	102.0	3.0	100.0
CCCn1c(SCC(=O)c2c[nH]c3ccccc23)nnc1-c1ccncc1	3.0	75.0	5.7	71.0*[inhibitor]	98.0	-5.0	96.0
Cc1c(NC(=O)c2c(F)c(F)c(F)c(F)c2F)c(=O)n(-c2ccccc2)n1C	2.0	100.0	-0.4	104.0	.	.	.
NNc1nc(-c2ccccc2)nc2sc3c(c12)CCCC3	1.0	114.0	-5.9	142.0*	103.0	15.0	106.0
O=C(Nc1nnc(-c2ccccc2Cl)s1)C1CCN(S(=O)(=O)c2ccc(Cl)cc2)CC1	0.0	100.0	12.4	140.0*	101.0	0.0	101.0
COc1ccccc1NC(=O)Nc1ccc(CC#N)cc1	6.0	101.0	-14.8	100.0	.	.	.
O=C(Nc1nnc(-c2ccccc2F)s1)C1CCN(S(=O)(=O)c2ccc(Cl)cc2)CC1	1.0	101.0	12.1	96.0	.	.	.
CCCCNC(=O)CSc1nc2ccsc2c(=O)n1CCCC(=O)NCCc1ccc(S(N)(=O)=O)cc1	-10.0	81.0	4.8	73.0	.	.	.
COc1cccc(NC(=O)CCN2C(=O)C3CC=CCC3C2=O)c1 (configuration not stated)	6.0	101.0	-20.8	97.0	.	.	.
Cc1cc(C)n2ncc(S(=O)(=O)c3ccccc3)c2n1	1.0	101.0	2.7	104.0	.	.	.
CC(C)N1CCc2c(sc(NC(=O)c3ccc(S(=O)(=O)N4CCc5ccccc54)cc3)c2C(N)=O)C1	56.0*	196.0*	1.8	107.0	164.0	27.0	99.0
CSc1c(CC(=O)NCCCO)n(Cc2ccccc2)c2ccccc12	1.0	104.0	-40.6	99.0	.	.	.
CCN1CCC(C(N)=O)CC1	-35.0	0.0*[inhibitor]	-6.0	0.0*[inhibitor]	100.0	5.0	105.0
CCn1c(SCC(=O)NNC(=S)Nc2ccc(C)cc2)nnc1-c1ccc(Cl)cc1	1.0	111.0	2.5	134.0*	97.0	0.0	106.0
Nc1ccccc1Nc1cc(-c2ccccc2)nn1-c1cccc(Cl)c1	1.0	113.0	-14.7	141.0*	109.0	2.0	102.0
CCOC(=O)c1c(C)n(-c2ccc(C)cc2)c2ccc(OCC(O)CN3CCN(C)CC3)cc12 (configuration not stated)	104.0*	289.0*	2.5	104.0	214.0*	71.0*	112.0
O=C(N1CCCCC1)N1CCC(c2nc3ccccc3[nH]2)CC1	-3.0	2.0*[inhibitor]	-25.9	1.0*[inhibitor]	105.0	8.0	106.0
SMILES	MEKK2mut PB1 HTS	MEKK2wt PB1 HTS	Hep lipid drop	MEKK3 PB1 HTS	MEKK2wt confirm	MEKK2mut confirm	MEKK3 confirm
O=C(Nc1ccccc1)c1cccc(S(=O)(=O)Nc2ccccn2)c1	-1.0	91.0	4.0	75.0*[inhibitor]	105.0	1.0	99.0
FC(F)(F)c1cnc(-c2cnc(-c3ccccn3)nc2)c(Cl)c1	-9.0	99.0	25.0	102.0	.	.	.
COc1ccc(CCC(=O)Nc2ccc(-c3noc(-c4ccc(OC)c(OC)c4)n3)cc2)cc1	6.0	123.0	1.7	124.0*	111.0	3.0	106.0
CCCCc1cc(=O)oc2cc(C)cc(OCC(=O)Nc3ccccn3)c12	2.0	100.0	-0.4	105.0	.	.	.
CCCc1cc2c(=O)c(-c3ccccn3)c(C)oc2cc1O	-12.0	93.0	.	75.0*[inhibitor]	103.0	-3.0	100.0
Cc1ccc(C(=O)NCC(=O)NCCc2ccc(S(N)(=O)=O)cc2)s1	-31.0	38.0*[inhibitor]	12.5	34.0*[inhibitor]	100.0	5.0	101.0
Cc1[nH]c2ccccc2c1C(=O)CN1CCCCC1CCO (configuration not stated)	-24.0	63.0	.	44.0*[inhibitor]	114.0	7.0	105.0
Cc1ccc(C)c2nc3sc(C(=O)N4CCOCC4)c(N)c3cc12	-9.0	90.0	-6.1	99.0	.	.	.
Cc1nc(-c2ccc(S(=O)(=O)Oc3ccccc3Cl)s2)cs1	-2.0	100.0	-20.3	100.0	.	.	.
CC1CC(C)(C)NC(=S)N1CCC(=O)NCc1ccc(Cl)cc1 (configuration not stated)	-40.0	100.0	3.0	95.0	.	.	.
COc1ccc(CNc2nc(-c3cccnc3)nn2C(=O)CC(C)C)cc1	5.0	107.0	31.3	102.0	.	.	.
COc1cccc(CNC(=O)c2ccc(CS(=O)Cc3ccc(C)cc3)o2)c1 (configuration not stated)	-1.0	100.0	-59.7	95.0	.	.	.
CCC(COC)NCc1cn(-c2ccc(F)cc2F)nc1-c1ccccc1C (configuration not stated)	-7.0	107.0	-13.4	103.0	.	.	.
CN1C(=CC=C2C=C(I)C(=O)C(I)=C2)C(C)(C)c2ccccc21	-38.0	-1.0*[inhibitor]	-2.9	40.0*[inhibitor]	22.0	-25.0	68.0*
CCCn1c(SC(C(=O)Nc2cccc(OC)c2)c2ccccc2)nc2ccccc2c1=O (configuration not stated)	0.0	110.0	4.7	142.0*	96.0	-5.0	97.0
CCCOc1ccc(C2NC(=O)NC2=O)cc1 (configuration not stated)	8.0	120.0	9.5	123.0*	108.0	3.0	108.0
Cc1ccc(-c2csc(N(CCCN(C)C)C(=O)c3ccco3)n2)cc1	30.0	202.0*	-10.1	114.0	183.0	49.0	107.0
CCN(CC)CCCN(C(=O)c1ccc(OC)cc1)c1nc(-c2ccc(OC)cc2)cs1	20.0	165.0*	-6.8	95.0	153.0	30.0	108.0
